Converted amounts (≈) assume the structure as drawn. The source made the active and inactive calls. The calls are words filed in the database; no cut-off is given here.
Legend:
[1] = Selectivity index, ratio of IC50 for human CCD-19Lu cells to IC50 for human Hep2C cells; type: functional
In short: (§1)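 Selectivity index equals IC50 in non-tumour CCD 19-Lu lung fibroblasts divided by IC50 in the tumour line. Both IC50s come from the 24 h MTT assay (read at 540 nm) over 1.0-1,000 µg/mL.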

[2] = test system: Candida albicans; experiment: Growth inhibition of Candida albicans ATCC 10231 at 62.5 ug/ml incubated for 48 hrs under dark condition by broth microdilution assay relative to amphotericin B; type: functional; conditions: ATCC 10231, 48 h, read-out: GI
In short: (§2)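 Yeast broth microdilution (CLSI M27-A3), RPMI-1640, inoculum 1-5 x 10^3 CFU/mL, DMSO ≤1%, 48 h at 30 °C in a moist, dark chamber. […]. Triplicate; amphotericin B as positive control.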

[3] = test system: Candida albicans; experiment: Growth inhibition of Candida albicans ATCC 10231 at 3.9 ug/ml incubated for 48 hrs under dark condition by broth microdilution assay relative to amphotericin B; type: functional; conditions: ATCC 10231, 48 h, read-out: GI; in short: as §2
[4] = test system: NCI-H226; experiment: Selectivity index, ratio of IC50 for human CCD-19Lu cells to IC50 for human NCI-H226 cells; type: functional; in short: as §1
[5] = test system: Candida albicans; experiment: Antifungal activity against Candida albicans ATCC 10231 incubated for 48 hrs under dark condition by broth microdilution assay; type: functional; conditions: ATCC 10231, 48 h
In short: (§3)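 Broth microdilution per CLSI M27-A3 in RPMI-1640. Inocula adjusted to 1-5 x 10^3 CFU/mL. Stocks in DMSO (≤1%), final 3.9-250.0 µg/mL. Incubated 48 h at 30 °C in a moist, dark chamber, read at OD 405. % inhibition computed from growth and sterility control wells, run in triplicate. MIC80/MIC50 taken from four-parameter logistic concentration-response curves; amphotericin B as positive control.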

[6] = Ratio of antifungal activity against Candida albicans ATCC 10231 to antifungal activity against Cryptococcus neoformans ATCC 32264; type: functional
[7] = test system: Candida albicans; experiment: Growth inhibition of Candida albicans ATCC 10231 at 31.25 ug/ml incubated for 48 hrs under dark condition by broth microdilution assay relative to amphotericin B; type: functional; conditions: ATCC 10231, 48 h, read-out: GI; in short: as §2
[8] = Selectivity index, ratio of IC50 for human CCD-19Lu cells to IC50 for human TOV21G cells; type: functional; in short: as §1
[9] = Antioxidant activity assessed as fluorescent light-induced superoxide anion scavenging activity at 160 uM incubated for 10 mins by nitroblue tetrazolium dye based assay; type: functional
In short: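 Superoxide generated photochemically in 50 mM phosphate buffer pH 7.8 with 13 mM L-methionine, 75 µM nitroblue tetrazolium, 100 µM EDTA and 2 µM riboflavin. Compound at 160 µM. 10 min at 25 °C under fluorescent light; dark controls. Read at 575 nm. Resveratrol as positive control; three independent experiments in triplicate.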

[10] = Antifungal activity against Cryptococcus neoformans ATCC 32264 incubated for 48 hrs under dark condition by broth microdilution assay; type: functional; in short: as §3
[11] = Antioxidant activity assessed as DPPH radical scavenging activity at 160 uM incubated for 30 mins under dark condition; type: functional
In short: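 Compound at 160 µM incubated with 100 µM DPPH in ethanolic medium, stirred in the dark for 30 min, read at 517 nm. Resveratrol as positive control. Three independent experiments, each in triplicate.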

[12] = Antiproliferative activity against human NCI-H226 cells harboring TP53 mutant after 24 hrs by MTT assay; type: functional, cell-based; conditions: NCI-H226, 24 h
In short: (§4)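 Cells grown in medium with 10% foetal bovine serum and 1% L-glutamine at 37 °C, 5% CO2, seeded at 1 x 10^5 cells/well. Exposed to compound at 1.0-1,000 µg/mL for 24 h. MTT added, absorbance read at 540 nm 3 h later. IC50 obtained by non-linear regression of viability data.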

[13] = Antiproliferative activity against human TOV21G harboring wild type TP53 cells after 24 hrs by MTT assay; type: functional, cell-based; in short: as §4
[14] = test system: Candida albicans; experiment: Growth inhibition of Candida albicans ATCC 10231 at 125 ug/ml incubated for 48 hrs under dark condition by broth microdilution assay relative to amphotericin B; type: functional; conditions: ATCC 10231, 48 h, read-out: GI; in short: as §2
[15] = Antiproliferative activity against human Hep2C cells after 24 hrs by MTT assay; type: functional, cell-based; in short: as §4
[16] = Antiproliferative activity against human CCD-19Lu cells after 24 hrs by MTT assay; type: cell-based; in short: as §4
[17] = test system: Candida albicans; experiment: Growth inhibition of Candida albicans ATCC 10231 at 250 ug/ml incubated for 48 hrs under dark condition by broth microdilution assay relative to amphotericin B; type: functional; conditions: ATCC 10231, 48 h, read-out: GI; in short: as §2
[18] = test system: Candida albicans; experiment: Growth inhibition of Candida albicans ATCC 10231 at 15.62 ug/ml incubated for 48 hrs under dark condition by broth microdilution assay relative to amphotericin B; type: functional; conditions: ATCC 10231, 48 h, read-out: GI; in short: as §2
[19] = Antioxidant activity assessed as DPPH radical scavenging activity incubated for 30 mins under dark condition; type: functional
In short: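 DPPH (100 µM) in ethanolic medium, stirred 30 min in the dark, absorbance at 517 nm. Compound varied from 0 to 160 µg/mL to find the concentration scavenging 50% of radicals. Three independent experiments, each in triplicate.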

[20] = test system: Candida albicans; experiment: Growth inhibition of Candida albicans ATCC 10231 at 7.81 ug/ml incubated for 48 hrs under dark condition by broth microdilution assay relative to amphotericin B; type: functional; conditions: ATCC 10231, 48 h, read-out: GI; in short: as §2
[21] = Antioxidant activity assessed as fluorescent light-induced superoxide anion scavenging activity incubated for 10 mins by nitroblue tetrazolium dye based assay; type: functional
In short: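 Riboflavin/light superoxide system: 50 mM phosphate pH 7.8, 13 mM L-methionine, 75 µM NBT, 100 µM EDTA, 2 µM riboflavin, compound 0-200 µg/mL. Fluorescent light for 10 min at 25 °C, dark controls, scavenging measured at 575 nm. Resveratrol as reference.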

[22] = Potency index, ratio of resveratrol SC50 to compound SC50 for fluorescent light-induced superoxide anion scavenging activity

Row | SMILES | inhibition of growth at 62.5 µg/mL [2] | inhibition of growth at 3.9 µg/mL [3] | MIC50 [5] | MIC80 [5] | inhibition of growth at 31.25 µg/mL [7] | Activity [9] | MIC50 [10] | MIC80 [10] | Activity [11] | inhibition of growth at 125 µg/mL [14] | IC50 [15] | inhibition of growth at 250 µg/mL [17] | inhibition of growth at 15.62 µg/mL [18] | SC50 [19] | inhibition of growth at 7.81 µg/mL [20] | SC50 [21] | also measured
1 | Brc1ccc2nc(-c3ccccc3)cc(-c3ccccc3)c2c1 | 17.2% | 1.16% | 125 µg/mL (≈ 347 µM) | > 250 µg/mL | 10.1% | < 10% | 31.2 µg/mL (≈ 86.6 µM) | > 250 µg/mL | 45 to 55% | 30.7% | 128 µM | 55.9% | 7.33% | > 250 µM | 2.57% | > 250 µM | Ratio IC50 [1]: 5; Ratio IC50 [4]: 15; Ratio [6]: 4; Ratio IC50 [8]: 1; IC50 [12]: 43.4 µM; IC50 [13]: 531 µM; IC50 [16]: 669 µM
2 | Cc1ccc(-c2cc(-c3ccccc3)c3cc(Br)ccc3n2)cc1 | 5.87% | 0% | > 250 µg/mL | > 250 µg/mL | 2.64% | Active | 15.6 µg/mL (≈ 41.7 µM) | > 250 µg/mL | 45 to 55% | 11.1% | 175 µM | 31.5% | 3.04% | 197 µM | 0% | 104 µM | Ratio [22]: 2

Reference: ChEMBL document CHEMBL3875213, “Quinolines: Microwave-assisted synthesis and their antifungal, anticancer and radical scavenger properties” (Bioorg Med Chem, 2017)
